Measurements collected from several papers.
Lines come from different studies, so protocols differ.
Read-out: ABTS scavenging

SMILES	technique	IC50
COc1cc(-c2oc3cc(O[C@@H]4O[C@H](CO)[C@@H](O)[C@H](O)[C@H]4O)cc(O)c3c(=O)c2O[C@@H]2O[C@H](CO)[C@@H](O)[C@H](O)[C@H]2O)ccc1O	absorbance	41700 nM
COc1ccc(-c2nc3cc(Cl)ccc3[nH]2)cc1OCc1ccccc1	absorbance	1750 nM
Cc1ccc(NC(=O)Cc2c[nH]c3ccccc23)cc1C	–	1580 nM
COC(=O)c1cc(O)c(O)c(O)c1	absorbance	14200 nM
Cc1c(C)c2c(c(C)c1O)CC[C@@](C)(CCC[C@H](C)CCC[C@H](C)CCCC(C)C)O2	–	8.37 µg/mL
O=c1oc2c(O)c(O)cc3c(=O)oc4c(O)c(O)cc1c4c23	absorbance	5760 nM
Cc1cc2nc(-c3ccccc3OCc3ccccc3)[nH]c2cc1C	absorbance	1780 nM
O=C(OC[C@H]1O[C@@H](OC(=O)c2cc(O)c(O)c(O)c2)[C@H](OC(=O)c2cc(O)c(O)c(O)c2)[C@@H](OC(=O)c2cc(O)c(O)c(O)c2)[C@@H]1O)c1cc(O)c(O)c(O)c1	absorbance	3590 nM
COc1ccc(-c2nc3cc(F)ccc3[nH]2)cc1OCc1ccccc1	absorbance	1720 nM
O=C(Cc1c[nH]c2ccccc12)Nc1ccc(Br)cc1	–	580 nM
O=c1c(O[C@@H]2O[C@H](CO)[C@@H](O)[C@H](O)[C@H]2O)c(-c2ccc(O)cc2)oc2cc(O[C@@H]3O[C@H](CO)[C@@H](O)[C@H](O)[C@H]3O)cc(O)c12	absorbance	30600 nM
Fc1ccc2[nH]c(-c3ccccc3OCc3ccccc3)nc2c1	absorbance	1770 nM
O=C(Cc1c[nH]c2ccccc12)Nc1ccc(F)cc1F	–	1310 nM
COc1ccc(-c2nc3cc(C)c(C)cc3[nH]2)cc1OCc1ccccc1	absorbance	1830 nM
Cc1ccc(NC(=O)Cc2c[nH]c3ccccc23)c(C)c1	–	1900 nM
